ChEMBL document CHEMBL3808276, “Identification of Adenine and Benzimidazole Nucleosides as Potent Human Concentrative Nucleoside Transporter 2 Inhibitors: Potential Treatment for Hyperuricemia and Gout” (J Med Chem, 2016)
Values after ≈ are worked out from the molar mass of the structure shown. Active and inactive are the calls of the source. No cut-off for these calls is given here.

Tests used:
[1] = target: T1, Sodium/nucleoside cotransporter 2 (Rattus norvegicus) (UniProt Q62773); test: Inhibition of rat CNT2 expressed in African green monkey COS7 cells assessed as reduction of [14C]-inosine uptake at 100 uM by liquid scintillation counting analysis; assay type: cell-based; settings: COS-7
T1 sequence (whole entry): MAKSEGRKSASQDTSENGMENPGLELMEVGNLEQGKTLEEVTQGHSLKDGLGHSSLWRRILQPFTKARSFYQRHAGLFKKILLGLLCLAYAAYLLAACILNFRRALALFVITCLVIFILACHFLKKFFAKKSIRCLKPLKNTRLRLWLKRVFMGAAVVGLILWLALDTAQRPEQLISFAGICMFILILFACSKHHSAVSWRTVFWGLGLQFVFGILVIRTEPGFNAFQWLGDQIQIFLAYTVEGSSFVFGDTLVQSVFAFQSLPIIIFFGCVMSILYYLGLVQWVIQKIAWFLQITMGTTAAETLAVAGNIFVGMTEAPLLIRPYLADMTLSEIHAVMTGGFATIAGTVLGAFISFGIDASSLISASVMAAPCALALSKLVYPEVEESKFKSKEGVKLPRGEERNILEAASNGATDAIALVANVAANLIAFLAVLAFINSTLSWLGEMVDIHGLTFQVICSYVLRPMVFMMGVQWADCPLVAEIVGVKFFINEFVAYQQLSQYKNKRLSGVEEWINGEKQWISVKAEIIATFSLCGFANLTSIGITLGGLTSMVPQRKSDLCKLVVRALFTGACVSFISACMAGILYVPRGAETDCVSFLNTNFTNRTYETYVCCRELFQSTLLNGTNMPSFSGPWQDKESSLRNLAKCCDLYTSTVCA

[2] = Solubility of compound in JP2 at pH 6.8 after 1 hr at 37 degC; assay type: physicochemical; settings: JP2, pH 6.8
In short: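 Solubility measured in JP2, a 1:1 mix of pH 6.8 phosphate buffer and water, after incubation for 1 h at 37 °C.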

[3] = target: T2, Sodium/nucleoside cotransporter 2 (Homo sapiens, UniProt O43868); test: Inhibition of human CNT2 expressed in African green monkey COS7 cells assessed as reduction of [14C]-inosine uptake by liquid scintillation counting analysis; assay type: cell-based, COS-7
T2 sequence (O43868 whole entry): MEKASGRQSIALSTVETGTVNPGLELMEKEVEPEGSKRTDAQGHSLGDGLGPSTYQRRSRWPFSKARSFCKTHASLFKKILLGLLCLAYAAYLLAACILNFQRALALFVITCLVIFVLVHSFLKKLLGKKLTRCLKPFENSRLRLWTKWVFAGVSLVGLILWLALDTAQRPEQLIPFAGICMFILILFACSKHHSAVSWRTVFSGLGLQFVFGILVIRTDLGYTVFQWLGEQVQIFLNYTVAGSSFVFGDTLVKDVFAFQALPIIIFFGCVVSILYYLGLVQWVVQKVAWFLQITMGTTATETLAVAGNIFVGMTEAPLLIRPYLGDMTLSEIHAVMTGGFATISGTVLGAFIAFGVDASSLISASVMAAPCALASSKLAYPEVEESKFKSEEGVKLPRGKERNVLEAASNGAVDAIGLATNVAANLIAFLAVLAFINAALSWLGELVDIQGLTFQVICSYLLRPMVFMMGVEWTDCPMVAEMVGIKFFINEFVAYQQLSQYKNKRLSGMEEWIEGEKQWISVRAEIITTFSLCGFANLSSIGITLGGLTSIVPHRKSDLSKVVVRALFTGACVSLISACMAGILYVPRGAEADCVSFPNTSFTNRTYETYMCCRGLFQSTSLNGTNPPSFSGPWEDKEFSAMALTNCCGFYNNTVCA
In short: (§1)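 COS-7 cells transiently transfected with hCNT2 in pCI-neo, assayed after 2 days. Pretreated in Na+-free choline buffer, 37 °C, 2×10 min. Uptake of 10 µM [14C]inosine for 30 min at 37 °C with 10 µM NBMPR, ±Na+, pH 7.4. Na+-dependent uptake set as 100%; lysate counted by scintillation. IC50 by nonlinear regression, ≥3 experiments; top concentration 100 µM.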

[4] = Oral bioavailability in Sprague-Dawley rat at 10 mg/kg by LC/MS analysis; assay type: ADME, organism-based; settings: in vivo
In short: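 Oral F in fasted male SD rats from noncompartmental AUCs. Oral arm: 10 mg/kg suspended in 0.5% CMC-Na. IV arm: 1.0 mg/kg in dimethylacetamide/5% glucose. F = (AUCpo/AUCiv)×(dose iv/dose po)×100. Plasma measured by LC/MS.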

[5] = AUC (0 to infinity) in Sprague-Dawley rat at 1 mg/kg, iv by LC/MS analysis; assay type: ADME, organism-based; parameters: dose 1 mg/kg, route intravenous, time infinity; settings: in vivo
In short: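 Male SD rats (6 weeks old, fasted 16 h) received a tail-vein bolus of 1.0 mg/mL/kg in dimethylacetamide/5% glucose (1:1 v/v). Heparinized jugular blood was drawn at 2 min and 0.25, 1, 2, 4, 6, 8 and 24 h. Plasma was acetonitrile-deproteinized with warfarin internal standard and run by gradient LC on a C18 column, calibrated 1-5000 ng/mL. AUC came from noncompartmental analysis.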

[6] = AUC (0 to infinity) in Sprague-Dawley rat at 10 mg/kg, po by LC/MS analysis; assay type: ADME, organism-based; parameters: dose 10 mg/kg, route oral, time infinity; settings: in vivo
In short: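 Fasted (16 h) 6-week-old male SD rats were dosed orally at 10 mg/5 mL/kg as a suspension in 0.5% sodium carboxymethylcellulose. Heparinized jugular blood was sampled at 0.25, 0.5, 1, 2, 4, 6, 8 and 24 h. Plasma was deproteinized with acetonitrile plus warfarin internal standard and quantified by gradient C18 LC against a 1-5000 ng/mL standard curve. AUC was derived noncompartmentally.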

[7] = target: T3, Sodium/nucleoside cotransporter 2 (Rattus norvegicus, UniProt Q62773); test: Inhibition of rat CNT2 expressed in African green monkey COS7 cells assessed as reduction of [14C]-inosine uptake by liquid scintillation counting analysis; assay type: cell-based, COS-7
T3 sequence (Q62773 whole entry): T1 sequence (whole entry)
In short: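 rCNT2 transiently expressed in COS-7 cells, used 2 days post-transfection. 10 µM [14C]inosine uptake at 37 °C for 30 min in the presence of 10 µM NBMPR. Uptake run with Na+ or with choline replacing Na+, pH 7.4; the Na+-dependent difference defined 100% transport. Scintillation read-out; IC50 by nonlinear regression, ≥3 independent runs.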

Rattus norvegicus [8] = test: Suppression of adenosine/inosine/guanosine mixture-induced elevation of uric acid level in potassium oxonate-treated Sprague-Dawley rat plasma at 1 to 10 mg/kg, po measured after 1 hr by phosphotungstic acid method; assay type: functional, organism-based
In short: (§2)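 Male SD rats, 5 weeks old, fasted overnight, given potassium oxonate 100 mg/kg sc. After 1 h, a purine mix (adenosine:inosine:guanosine 1:1:1, 50 mg/kg) was given orally together with the test compound (50, or 0.1–10 mg/kg). Aortic blood taken 1 h later under anesthesia; plasma uric acid measured by phosphotungstic acid method. Mean ± SEM; Student's t or Dunnett's test.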

[9] = Clearance in Sprague-Dawley rat at 1 mg/kg, iv by LC/MS analysis; assay type: ADME, organism-based; settings: in vivo
In short: (§3)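 Male SD rats, 6 weeks old, fasted 16 h; 1.0 mg/mL/kg tail-vein bolus in dimethylacetamide/5% glucose (1:1 v/v). Jugular blood at 2 min and 0.25–24 h. Plasma deproteinized with acetonitrile plus warfarin internal standard, then LC/MS. Noncompartmental analysis; CLtot, Vdss and t1/2 derived from the iv data.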

[10] = Half life in Sprague-Dawley rat at 1 mg/kg, iv by LC/MS analysis; assay type: ADME, organism-based; settings: in vivo; in short: as §3
[11] = Cmax in Sprague-Dawley rat at 10 mg/kg, po by LC/MS analysis; assay type: ADME, organism-based; parameters: dose 10 mg/kg, route oral; settings: in vivo
In short: (§4)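 Male SD rats, 6 weeks old, fasted 16 h; oral dose 10 mg/5 mL/kg as a suspension in 0.5% sodium carboxymethylcellulose. Jugular blood at 0.25, 0.5, 1, 2, 4, 6, 8 and 24 h. Acetonitrile-deproteinized plasma with warfarin internal standard analysed by LC/MS. Parameters from noncompartmental analysis.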

[12] = Volume of distribution at steady state in Sprague-Dawley rat at 1 mg/kg, iv by LC/MS analysis; assay type: ADME, organism-based; settings: in vivo, read-out: Vdss; in short: as §3
[13] = Tmax in Sprague-Dawley rat at 10 mg/kg, po by LC/MS analysis; assay type: ADME, organism-based; settings: in vivo; in short: as §4
[14] = target: T4, Sodium/nucleoside cotransporter 2 (Homo sapiens) (UniProt O43868); test: Inhibition of human CNT2 expressed in African green monkey COS7 cells assessed as reduction of [14C]-inosine uptake at 100 uM by liquid scintillation counting analysis; assay type: cell-based; settings: COS-7; in short: as §1
T4 sequence (whole entry): T2 sequence (O43868 whole entry)

[15] = target: T1, Sodium/nucleoside cotransporter 2 (Rattus norvegicus); test: Inhibition of rat CNT2 expressed in African green monkey COS7 cells assessed as reduction of [14C]-inosine uptake at 1000 uM by liquid scintillation counting analysis; assay type: cell-based; settings: COS-7
In short: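 rCNT2 cDNA in pCI-neo, transiently transfected into COS-7 cells and assayed 2 days later. Cells were pre-incubated twice for 10 min at 37 °C in Na+-free choline buffer, pH 7.4. Uptake of 10 µM [14C]/unlabeled inosine ran 30 min at 37 °C with 10 µM NBMPR. Na+-dependent uptake (Na+ minus choline buffer) was set as 100%, and percent inhibition was taken at 1000 µM.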

Rattus norvegicus [16] = test: Suppression of adenosine/inosine/guanosine mixture-induced elevation of uric acid level in potassium oxonate-treated Sprague-Dawley rat plasma at 50 mg/kg, po measured after 1 hr by phosphotungstic acid method; assay type: functional; in short: as §2

Structure (SMILES)	inhibition [1]	solubility at 1 h [2] [µg/mL]	IC50 [3] [µM]	IC50 [7] [µM]	also measured
COc1cc(CNc2nc3c(N)ncnc3n2[C@@H]2O[C@H](CO)[C@@H](O)[C@H]2O)ccc1-c1ccccc1	inactive	215 (≈ 449 µM)	1.3		
OCCCCOc1cc(CNc2nc3ccccc3n2[C@@H]2O[C@H](CO)[C@@H](O)[C@H]2O)ccc1-c1ccccc1		120 (≈ 231 µM)	0.062	1.5	bioavailability [4]: 0.51%; AUC(0-inf) [5]: 5 µM·h; AUC(0-inf) [6]: 0.25 µM·h; Activity (Rattus norvegicus [8]): Active; clearance [9]: 6.57 mL/min/kg; half-life [10]: 1.7 h; Cmax [11]: 110 nM; Vd [12]: 0.117 L/kg; Tmax [13]: 0.83 h
CCCOc1cc(-c2ccccc2)ccc1CNc1nc2c(N)ncnc2n1[C@@H]1O[C@H](CO)[C@@H](O)[C@H]1O	inactive				inhibition [14]: inactive
O=c1[nH]cnc2c1nc(NCc1ccc(-c3ccccc3)c(OCCCCO)c1)n2[C@@H]1O[C@H](CO)[C@@H](O)[C@H]1O			20.1	> 1000	inhibition [15]: 18%
Nc1ncnc2c1nc(NCc1ccc(-c3ccccc3)c(OCCCO)c1)n2[C@@H]1O[C@H](CO)[C@@H](O)[C@H]1O			1.1	45.1	
CCCOc1cc(CNc2nc3c(N)ncnc3n2[C@@H]2O[C@H](CO)[C@@H](O)[C@H]2O)ccc1-c1ccccc1	inactive		5.2		
Nc1ncnc2c1nc(NCc1ccc(-c3ccccc3)c(O)c1)n2[C@@H]1O[C@H](CO)[C@@H](O)[C@H]1O	inactive		1.2		
CCOc1cc(CNc2nc3c(N)ncnc3n2[C@@H]2O[C@H](CO)[C@@H](O)[C@H]2O)ccc1-c1ccccc1	inactive	121 (≈ 246 µM)	2.3		
NC(=O)COc1cc(CNc2nc3c(N)ncnc3n2[C@@H]2O[C@H](CO)[C@@H](O)[C@H]2O)ccc1-c1ccccc1	< 5%		5.5	> 100	
Nc1ncnc2c1nc(NCc1ccc(-c3ccncc3)cc1)n2[C@@H]1O[C@H](CO)[C@@H](O)[C@H]1O	inactive		2.7		
Nc1ncnc2c1nc(NCc1ccc(-c3ccccc3)c(OCCCCO)c1)n2[C@@H]1O[C@H](CO)[C@@H](O)[C@H]1O		190 (≈ 354 µM)	0.94	38	Activity (Rattus norvegicus [16]): 42%
